Measurements from ChEMBL document CHEMBL1133019, “Synthesis, spectroscopy, and cytotoxicity of glycosylated acetogenin derivatives as promising molecules for cancer therapy” (J Med Chem, 2000).
“And” between values parts separate entries of the source, which are not always exact repeats. Equal values may be shown once.

Assays:
L1210 [1] = test: Cytotoxic activity against mouse lymphocytic leukemia cells (L1210); format: functional, cell-based
Outline: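 L1210 in RPMI 1640 with 10% FBS, 2 mM L-glutamine, penicillin/streptomycin; doubling time about 13 h. Exponentially growing cells (1 × 10^4/well) exposed 72 h at 37 °C to drug dilutions prepared from DMSO solutions in medium. Coulter counter cell counts, triplicates, as % of triplicate controls; IC50 from residual cells vs concentration on semilog scale.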

L1210 [2] = test: Cell Cycle inhibition against mouse lymphocytic leukemia cells (L1210) at 10 uM; format: functional
Outline: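 L1210 cells cultured 24 h with compound, alongside a compound-free control flask; BrdU added after 15 min. Cells ethanol-permeabilized, stained with rat anti-BrdU then FITC goat secondary, counterstained with propidium iodide, analysed by flow cytometry. Percentage of cells in each cell-cycle phase calculated from histograms.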

[3] = Cytotoxic activity against human epidermoid carcinoma cells (KB); format: functional
Outline: (§1)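 Adherent monolayers seeded 24 h before treatment; 3-fold serial dilutions added; 72 h at 37 °C, humidified 5% CO2. Cells formol-fixed, methylene blue stained, washed, dye released with 0.1 M HCl, absorbance at 620 nm. Proliferation as % of acetogenin-free control; EC50 (50% growth inhibition) read from dose-response curves.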

Vero = test: Cytotoxic activity against african green monkey (Cercopithecus aethiops) kidney epithelial cells (VERO); format: functional, cell-based; conditions: Chlorocebus sabaeus; outline: as §1

Row | Compound | EC50 (L1210 [1]; l1210) | inhibition at 10 µM (L1210 [2]) [%] | EC50 [3] [nM] | EC50 (Vero) [nM] | EC50 (L1210 [1]; Mus musculus, L1210) [nM]
1 | CCCCCC[C@H](O)CCC[C@H](OC[C@H]1O[C@@H](O)[C@H](O)[C@@H](O)[C@@H]1O)[C@H]1CC[C@H]([C@H]2CC[C@H]([C@H](O)CCCCCCCCCCCCC3C[C@H](C)OC3=O)O2)O1 (some centres not stated) | 10 nM and 80 nM | 54 | 9 | – | –
2 | CCCCCC[C@@H](CCC[C@H](OC(C)=O)[C@H]1CC[C@H]([C@H]2CC[C@H]([C@@H](CCCCCCCCCCCCC3=C[C@H](C)OC3=O)OC(C)=O)O2)O1)OC[C@H]1O[C@@H](OC(C)=O)[C@H](OC(C)=O)[C@@H](OC(C)=O)[C@@H]1OC(C)=O | – | – | 0.96 | 20 | 300
3 | CCCCCC[C@H](O)CCC[C@H](OC[C@H]1O[C@@H](O)[C@H](O)[C@@H](O)[C@@H]1O)[C@H]1CC[C@H]([C@H]2CC[C@H]([C@@H](CCCCCCCCCCCCC3=C[C@H](C)OC3=O)OC[C@H]3O[C@@H](O)[C@H](O)[C@@H](O)[C@@H]3O)O2)O1 | – | – | 1050 | 1050 | 10000
4 | CCCCCC[C@H](O)CCC[C@H](OC[C@H]1O[C@@H](OCc2ccccc2)[C@H](OCc2ccccc2)[C@@H](OCc2ccccc2)[C@@H]1OCc1ccccc1)[C@H]1CC[C@H]([C@H]2CC[C@H]([C@H](O)CCCCCCCCCCCCC3=C[C@H](C)OC3=O)O2)O1 | – | – | – | – | 50
5 | CCCCCC[C@@H](CCC[C@H](OC(C)=O)[C@H]1CC[C@H]([C@H]2CC[C@H]([C@@H](CCCCCCCCCCCCC3=C[C@H](C)OC3=O)OC(C)=O)O2)O1)OC[C@H]1O[C@@H](O)[C@H](O)[C@@H](O)[C@@H]1O | – | – | 11 | 340 | 17
6 | CCCCCC[C@H](O)CCC[C@H](O)[C@H]1CC[C@H]([C@H]2CC[C@H]([C@@H](CCCCCCCCCCCCC3=C[C@H](C)OC3=O)OC[C@H]3O[C@H](OCc4ccccc4)[C@H](OCc4ccccc4)[C@@H](OCc4ccccc4)[C@@H]3OCc3ccccc3)O2)O1 | – | 65 | – | – | –
7 | CCCCCC[C@H](O)CCC[C@H](O)[C@H]1CC[C@H]([C@H]2CC[C@H]([C@H](O)CCCCCCCCCCCCC3C[C@H](C)OC3=O)O2)O1 (some centres not stated) | – | – | 0.24 | 16 | < 0.25
8 | CCCCCC[C@H](O)CCC[C@H](O)[C@H]1CC[C@H]([C@H]2CC[C@H]([C@H](O)CCCCCCCCCCCCC3=C[C@H](C)OC3=O)O2)O1 [SQUAMOCIN] | – | – | 0.24 | 16 | < 0.25
9 | CC[C@]1(O)C[C@@H]2CN(CCc3c([nH]c4ccccc34)[C@@](C(=O)OC)(c3cc4c(cc3OC)N(C)[C@H]3[C@@](O)(C(=O)OC)[C@H](OC(C)=O)[C@]5(CC)C=CCN6CC[C@]43[C@@H]65)C2)C1 [VINBLASTINE] | – | – | 1.2 | < 3700 | –
